Experimental data as given in ChEMBL document CHEMBL4257484, “Membrane-active antimicrobial poly(amino-modified alkyl) β-cyclodextrins synthesized via click reactions” (Medchemcomm, 2018).
Values after ≈ are worked out from the molar mass of the structure shown.

Key:
Escherichia coli = experiment: Antibacterial activity against drug-sensitive Escherichia coli K-12 W3110 after 20 hrs by liquid microdilution method; assay type: functional; conditions: K-12 substr. W3110, 20 h
Method in brief: (§1)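 Two-fold serial dilutions of compound in Mueller–Hinton broth, inoculated with 1 × 10^4 cells and cultured at 37 °C for 20 h in microtiter wells.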

Bacillus subtilis = experiment: Antibacterial activity against drug-sensitive Bacillus subtilis 168 after 20 hrs by liquid microdilution method; assay type: functional; conditions: subsp. subtilis str. 168, 20 h; method in brief: as §1
[1] = Hemolytic activity in rabbit RBC at 10 uM after 20 mins relative to control; assay type: ADME, cell-based, Oryctolagus cuniculus, Erythrocyte; conditions: rabbit red blood cells (erythrocytes), read-out: Activity
Method in brief: (§2)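 Rabbit erythrocytes suspended in 150 mM NaCl/10 mM Hepes-NaOH, pH 7.4, at 0.5% hematocrit (final) and incubated with compound at 37 °C. The table footnote gives 20 min; the methods section gives 30 min. Hemolysis was read as absorbance at 540 nm, with 50 µM lysolecithin defining 100% hemolysis.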

[2] = Hemolytic activity in rabbit RBC at 50 uM after 20 mins relative to control; assay type: ADME, cell-based, Oryctolagus cuniculus, Erythrocyte; conditions: rabbit red blood cells (erythrocytes), read-out: Activity; method in brief: as §2
Pseudomonas aeruginosa = experiment: Antibacterial activity against drug-sensitive Pseudomonas aeruginosa PAO1 after 20 hrs by liquid microdilution method; assay type: functional; conditions: PAO1, 20 h; method in brief: as §1
Enterococcus faecalis [3] = experiment: Antibacterial activity against vancomycin-resistant Enterococcus faecalis MS29016 after 18 to 20 hrs by agar dilution method; assay type: functional
Method in brief: (§3)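 Agar dilution per CLSI. Overnight broth cultures were diluted 100-fold, and one loopful (about 10^5 to 10^4 CFU) was spotted onto agar plates containing the CD. Growth was scored after 18–20 h at 37 °C. MIC values are in µM.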

[4] = Hemolytic activity in rabbit RBC at 20 uM after 20 mins relative to control; assay type: ADME, cell-based, Oryctolagus cuniculus, Erythrocyte; conditions: rabbit red blood cells (erythrocytes), read-out: Activity; method in brief: as §2
[5] = Hemolytic activity in rabbit RBC at 5 uM after 20 mins relative to control; assay type: ADME, cell-based, Oryctolagus cuniculus, Erythrocyte; conditions: rabbit red blood cells (erythrocytes), read-out: Activity; method in brief: as §2
[6] = Hemolytic activity in rabbit RBC at 1 uM after 20 mins relative to control; assay type: ADME, cell-based, Oryctolagus cuniculus, Erythrocyte; conditions: rabbit red blood cells (erythrocytes), read-out: Activity; method in brief: as §2
Salmonella typhimurium = experiment: Antibacterial activity against drug-sensitive Salmonella typhimurium LT2 after 20 hrs by liquid microdilution method; assay type: functional, Salmonella enterica subsp. enterica serovar Typhimurium; conditions: Salmonella enterica, LT2, 20 h; method in brief: as §1
Staphylococcus aureus [7] = experiment: Antibacterial activity against methicillin-resistant Staphylococcus aureus MS29202 after 18 to 20 hrs by agar dilution method; assay type: functional; method in brief: as §3
Enterococcus faecium = experiment: Antibacterial activity against drug-resistant Enterococcus faecium MS29120 after 18 to 20 hrs by agar dilution method; assay type: functional; method in brief: as §3
[8] = Lipophilicity, log P of the compound; assay type: physicochemical; conditions: octanol/water
Enterococcus faecalis [9] = experiment: Antibacterial activity against drug-resistant Enterococcus faecalis MS29030 after 18 to 20 hrs by agar dilution method; assay type: functional; method in brief: as §3
Streptococcus agalactiae = experiment: Antibacterial activity against drug-resistant Streptococcus agalactiae B1 after 18 to 20 hrs by agar dilution method; assay type: functional; method in brief: as §3
[10] = Hemolytic activity in rabbit RBC at 2 uM after 20 mins relative to control; assay type: ADME, cell-based, Oryctolagus cuniculus, Erythrocyte; conditions: rabbit red blood cells (erythrocytes), read-out: Activity; method in brief: as §2
Staphylococcus aureus [11] = experiment: Antibacterial activity against methicillin-sensitive Staphylococcus aureus FDA 209P after 20 hrs by liquid microdilution method; assay type: functional; method in brief: as §1

Row | Structure (SMILES) | MIC (Escherichia coli) | MIC (Bacillus subtilis) | hemolysis at 20 min, 10 µM [1] | hemolysis at 20 min, 50 µM [2] | MIC (Pseudomonas aeruginosa) | MIC (Enterococcus faecalis [3]) | hemolysis at 20 min, 20 µM [4] | hemolysis at 20 min, 5 µM [5] | hemolysis at 20 min, 1 µM [6] | MIC (Salmonella typhimurium) | MIC (Staphylococcus aureus [7]) | MIC (Enterococcus faecium) | logP [8] | MIC (Enterococcus faecalis [9]) | MIC (Streptococcus agalactiae) | hemolysis at 20 min, 2 µM [10] | MIC (Staphylococcus aureus [11])
1 | NC(CC1CCCCC1)c1cn(C[C@H]2O[C@@H]3O[C@H]4[C@H](O)[C@@H](O)[C@@H](O[C@H]5[C@H](O)[C@@H](O)[C@@H](O[C@H]6[C@H](O)[C@@H](O)[C@@H](O[C@H]7[C@H](O)[C@@H](O)[C@@H](O[C@H]8[C@H](O)[C@@H](O)[C@@H](O[C@H]9[C@H](O)[C@@H](O)[C@@H](O[C@H]2[C@H](O)[C@H]3O)O[C@@H]9Cn2cc(C(N)CC3CCCCC3)nn2)O[C@@H]8Cn2cc(C(N)CC3CCCCC3)nn2)O[C@@H]7Cn2cc(C(N)CC3CCCCC3)nn2)O[C@@H]6Cn2cc(C(N)CC3CCCCC3)nn2)O[C@@H]5Cn2cc(C(N)CC3CCCCC3)nn2)O[C@@H]4Cn2cc(C(N)CC3CCCCC3)nn2)nn1 (stereo partly drawn) | 10 µM (≈ 23.7 µg/mL) | 3 µM (≈ 7.11 µg/mL) | 107% | 118% | 20 µM (≈ 47.4 µg/mL) | 20 µM (≈ 47.4 µg/mL) | 117% | 89% | 13% | 10 µM (≈ 23.7 µg/mL) | 20 µM (≈ 47.4 µg/mL) | 20 µM (≈ 47.4 µg/mL) | -0.35 | 40 µM (≈ 94.8 µg/mL) | 20 µM (≈ 47.4 µg/mL) | 31% | 10 µM (≈ 23.7 µg/mL)
2 | NCCCCCCCc1cn(C[C@H]2O[C@@H]3O[C@H]4[C@H](O)[C@@H](O)[C@@H](O[C@H]5[C@H](O)[C@@H](O)[C@@H](O[C@H]6[C@H](O)[C@@H](O)[C@@H](O[C@H]7[C@H](O)[C@@H](O)[C@@H](O[C@H]8[C@H](O)[C@@H](O)[C@@H](O[C@H]9[C@H](O)[C@@H](O)[C@@H](O[C@H]2[C@H](O)[C@H]3O)O[C@@H]9Cn2cc(CCCCCCCN)nn2)O[C@@H]8Cn2cc(CCCCCCCN)nn2)O[C@@H]7Cn2cc(CCCCCCCN)nn2)O[C@@H]6Cn2cc(CCCCCCCN)nn2)O[C@@H]5Cn2cc(CCCCCCCN)nn2)O[C@@H]4Cn2cc(CCCCCCCN)nn2)nn1 | > 42 µM | 5 µM (≈ 11.4 µg/mL) | 3% | 3% | > 42 µM | > 42 µM | 4% | 4% | 3% | > 42 µM | 42 µM (≈ 96 µg/mL) | 21 µM (≈ 48 µg/mL) | -0.43 | > 42 µM | 42 µM (≈ 96 µg/mL) | 1% | 3 to 21 µM (≈ 6.85 to 48 µg/mL)
3 | O[C@@H]1[C@@H](O)[C@H]2O[C@H]3[C@H](O)[C@@H](O)[C@@H](O[C@H]4[C@H](O)[C@@H](O)[C@@H](O[C@H]5[C@H](O)[C@@H](O)[C@@H](O[C@H]6[C@H](O)[C@@H](O)[C@@H](O[C@H]7[C@H](O)[C@@H](O)[C@@H](O[C@H]8[C@H](O)[C@@H](O)[C@@H](O[C@@H]1[C@@H](Cn1cc(CNCC9CC9)nn1)O2)O[C@@H]8Cn1cc(CNCC2CC2)nn1)O[C@@H]7Cn1cc(CNCC2CC2)nn1)O[C@@H]6Cn1cc(CNCC2CC2)nn1)O[C@@H]5Cn1cc(CNCC2CC2)nn1)O[C@@H]4Cn1cc(CNCC2CC2)nn1)O[C@@H]3Cn1cc(CNCC2CC2)nn1 | > 45 µM | > 45 µM | 0% | 0% | > 45 µM |  | 0% | 0% | 0% | > 45 µM |  |  | -1.4 |  |  | 0% | > 45 µM
4 | NC(Cc1ccccc1)c1cn(C[C@H]2O[C@@H]3O[C@H]4[C@H](O)[C@@H](O)[C@@H](O[C@H]5[C@H](O)[C@@H](O)[C@@H](O[C@H]6[C@H](O)[C@@H](O)[C@@H](O[C@H]7[C@H](O)[C@@H](O)[C@@H](O[C@H]8[C@H](O)[C@@H](O)[C@@H](O[C@H]9[C@H](O)[C@@H](O)[C@@H](O[C@H]2[C@H](O)[C@H]3O)O[C@@H]9Cn2cc(C(N)Cc3ccccc3)nn2)O[C@@H]8Cn2cc(C(N)Cc3ccccc3)nn2)O[C@@H]7Cn2cc(C(N)Cc3ccccc3)nn2)O[C@@H]6Cn2cc(C(N)Cc3ccccc3)nn2)O[C@@H]5Cn2cc(C(N)Cc3ccccc3)nn2)O[C@@H]4Cn2cc(C(N)Cc3ccccc3)nn2)nn1 (stereo partly drawn) | 21 µM (≈ 48.9 µg/mL) | 5 µM (≈ 11.6 µg/mL) | 6% | 4% | > 41 µM | > 41 µM | 4% | 3% | 5% | > 41 µM | 41 µM (≈ 95.4 µg/mL) | 21 µM (≈ 48.9 µg/mL) | -0.67 | > 41 µM | 21 µM (≈ 48.9 µg/mL) | 4% | 21 µM (≈ 48.9 µg/mL)
